Reference: ChEMBL document CHEMBL1153166, “Synthesis and anticancer activities of ageladine A and structural analogs” (Bioorg Med Chem Lett, 2010)
Activity calls are given as the source filed them. No cut-off for these calls is given here.

Legend:
[1] = molecular target: T1, 72 kDa type IV collagenase (Homo sapiens, UniProt P08253); assay: Inhibition of MMP2 at 5 uM
Target sequence in this assay (P08253 110-660 limits assumed): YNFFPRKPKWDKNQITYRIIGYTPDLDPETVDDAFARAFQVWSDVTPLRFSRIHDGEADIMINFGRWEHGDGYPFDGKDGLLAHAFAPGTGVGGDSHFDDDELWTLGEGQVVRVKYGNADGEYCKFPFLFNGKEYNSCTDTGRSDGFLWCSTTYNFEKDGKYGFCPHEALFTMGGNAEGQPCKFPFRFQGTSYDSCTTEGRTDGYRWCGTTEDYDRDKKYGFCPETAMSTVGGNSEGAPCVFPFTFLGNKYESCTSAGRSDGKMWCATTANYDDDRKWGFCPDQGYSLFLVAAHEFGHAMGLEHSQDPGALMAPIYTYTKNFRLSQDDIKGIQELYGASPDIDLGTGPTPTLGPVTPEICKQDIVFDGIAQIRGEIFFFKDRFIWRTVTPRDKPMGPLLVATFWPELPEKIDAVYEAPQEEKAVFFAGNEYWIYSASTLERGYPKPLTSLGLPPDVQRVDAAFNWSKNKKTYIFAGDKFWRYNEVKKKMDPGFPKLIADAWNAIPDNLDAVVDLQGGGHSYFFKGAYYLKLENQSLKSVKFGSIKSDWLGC

[2] = molecular target: T1, 72 kDa type IV collagenase; assay: Inhibition of MMP2 at 50 uM
Target sequence in this assay (P08253 110-660 limits assumed): as above

[3] = system: KMS-11; assay: Cytotoxicity against human KMS11 cells assessed as reduction of cell viability at 10 uM after 48 hrs by MTS assay; assay type: functional, cell-based
How it was run: (§1)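 Multiple myeloma cells were exposed to compound at a single concentration for 48 h, alongside a DMSO vehicle control. Viability was then read by MTS assay. Each value is the mean of three determinations, deviating <10% from the mean.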

[4] = system: U-266; assay: Cytotoxicity against human U266 cells assessed as reduction of cell viability at 1 uM after 48 hrs by MTS assay; assay type: functional, cell-based; how it was run: as §1
[5] = system: KMS-11; assay: Cytotoxicity against human KMS11 cells assessed as reduction of cell viability at 1 uM after 48 hrs by MTS assay; assay type: functional, cell-based; how it was run: as §1
[6] = system: DU-145; assay: Cytotoxicity against human DU145 cells assessed as reduction of cell viability after 48 hrs by MTS assay; assay type: functional, cell-based; settings: for IC50: DU-145, 48 h
How it was run: (§2)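 IC50 from cell viability read by MTS assay run to the manufacturer's protocol, after 48 h exposure to compound. Each value is the mean of three determinations, deviating <10% from the mean.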

[7] = system: MDA-MB-435; assay: Cytotoxicity against human MDA-MB-435 cells assessed as reduction of cell viability after 48 hrs by MTS assay; assay type: functional, cell-based; settings: MDA-MB-435, 48 h; how it was run: as §2
[8] = system: U-266; assay: Cytotoxicity against human U266 cells assessed as reduction of cell viability at 10 uM after 48 hrs by MTS assay; assay type: functional, cell-based; how it was run: as §1
[9] = system: A2058; assay: Cytotoxicity against human A2058 cells assessed as reduction of cell viability after 48 hrs by MTS assay; assay type: functional, cell-based; settings: A2058, 48 h; how it was run: as §2
[10] = system: RPMI-8226; assay: Cytotoxicity against human RPMI8226 cells assessed as reduction of cell viability at 1 uM after 48 hrs by MTS assay; assay type: functional, cell-based; how it was run: as §1
[11] = system: RPMI-8226; assay: Cytotoxicity against human RPMI8226 cells assessed as reduction of cell viability at 10 uM after 48 hrs by MTS assay; assay type: functional, cell-based; how it was run: as §1
[12] = molecular target: T1, 72 kDa type IV collagenase; assay: Inhibition of MMP2
Target sequence in this assay (P08253 whole entry): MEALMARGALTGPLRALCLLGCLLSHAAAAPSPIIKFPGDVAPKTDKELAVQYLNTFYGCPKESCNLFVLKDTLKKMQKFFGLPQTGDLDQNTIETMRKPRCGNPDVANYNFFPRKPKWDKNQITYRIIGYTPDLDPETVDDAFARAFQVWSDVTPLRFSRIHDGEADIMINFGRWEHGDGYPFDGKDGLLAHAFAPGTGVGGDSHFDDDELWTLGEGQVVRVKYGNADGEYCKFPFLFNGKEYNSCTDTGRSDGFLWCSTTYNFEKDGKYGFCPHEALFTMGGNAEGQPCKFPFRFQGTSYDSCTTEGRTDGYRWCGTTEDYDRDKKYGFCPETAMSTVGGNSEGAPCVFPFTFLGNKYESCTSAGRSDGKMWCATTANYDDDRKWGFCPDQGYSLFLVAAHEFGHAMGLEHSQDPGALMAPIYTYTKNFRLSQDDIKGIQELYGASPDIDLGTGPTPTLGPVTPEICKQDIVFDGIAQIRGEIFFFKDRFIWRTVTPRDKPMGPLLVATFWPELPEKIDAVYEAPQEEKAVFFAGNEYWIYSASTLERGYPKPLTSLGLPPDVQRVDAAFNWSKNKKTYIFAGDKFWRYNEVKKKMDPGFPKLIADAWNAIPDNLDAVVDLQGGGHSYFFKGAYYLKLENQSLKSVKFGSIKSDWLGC

## CC(C)c1nccc2nc(N)[nH]c12
[1]
  inhibition: 25%
[2]
  inhibition: 17%

## Nc1nc2ccnc(-c3c[nH]c4ccccc34)c2[nH]1
[1]
  inhibition: 25%
[2]
  inhibition: 26%

## Nc1nc2ccnc(C3CCCCC3)c2[nH]1
[1]
  inhibition: 9%
[2]
  inhibition: 40%

## NC1=NC2C=CC=NC(C3CCCCC3)=C2N1 (stereo not drawn)
[3]
  Activity: Active
[1]
  inhibition: 23%
[4]
  Activity: Active
[5]
  Activity: Active
[6]
  Activity: Dose-dependent effect
  IC50: 5 µM
[7]
  IC50: 3.4 µM
[8]
  Activity: Active
[9]
  IC50: 4.5 µM
[10]
  Activity: Active
[2]
  inhibition: 53%
[11]
  Activity: Active

## Nc1nc2c(-c3cc(Br)c(Br)[nH]3)nccc2[nH]1 [AGELADINE A]
[12]
  IC50: 1700 nM

## CC(C)CC1=C2NC(N)=NC2C=CC=N1 (stereo not drawn)
[3]
  Activity: Active
[1]
  inhibition: 27%
[4]
  Activity: Active
[5]
  Activity: Active
[6]
  Activity: Dose-dependent effect
  IC50: 4.3 µM
[7]
  IC50: 2.9 µM
[8]
  Activity: Active
[9]
  IC50: 4.1 µM
[10]
  Activity: Active
[2]
  inhibition: 60%
[11]
  Activity: Active

## CC(C)Cc1nccc2nc(N)[nH]c12
[1]
  inhibition: 31%
[2]
  inhibition: 22%

## CC(C)C1=C2NC(N)=NC2C=CC=N1 (stereo not drawn)
[3]
  Activity: Active
[1]
  inhibition: 28%
[4]
  Activity: Active
[5]
  Activity: Active
[6]
  Activity: Dose-dependent effect
  IC50: 7.5 µM
[7]
  IC50: 6.7 µM
[8]
  Activity: Active
[9]
  IC50: 9.5 µM
[10]
  Activity: Active
[2]
  inhibition: 52%
[11]
  Activity: Active

## NC1=NC2C=CC=NC(c3ccc(Cl)cc3)=C2N1 (stereo not drawn)
[3]
  Activity: Active
[1]
  inhibition: 27%
[4]
  Activity: Active
[5]
  Activity: Active
[6]
  Activity: Dose-dependent effect
  IC50: 6.2 µM
[7]
  IC50: 3.6 µM
[8]
  Activity: Active
[9]
  IC50: 5.1 µM
[10]
  Activity: Active
[2]
  inhibition: 54%
[11]
  Activity: Active

## Nc1nc2ccnc(-c3cccc4ccccc34)c2[nH]1
[1]
  inhibition: 20%
